Assay results: ChEMBL document CHEMBL1139141, “Structure-based design of benzylamino-acridine compounds as G-quadruplex DNA telomere targeting agents” (Bioorg Med Chem Lett, 2007)

Columns and labels:
Homo sapiens = organism: Homo sapiens; experiment: Effect on human G-quadruplex DNA stability by FRET assay
Procedure, shortened: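 Oligonucleotide F21T (21-mer d[GGG(TTAGGG)3], donor–acceptor end-labelled) annealed at 400 nM in 50 mM KCl, 10 mM cacodylic acid pH 7.4 (92° 2 min, cooled over 4 h); 200 nM final with ligand 0.10–10.00 µM. Fluorescence read at 0.5° steps, 30–100° at 1°/min, excitation 450–495, detection 515–545 nm; ΔTm from melting, triplicate.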

[1] = target: Telomerase reverse transcriptase (Homo sapiens, UniProt O14746); experiment: Inhibition of human telomerase by TRAP assay
Chain of Telomerase reverse transcriptase (O14746 whole entry): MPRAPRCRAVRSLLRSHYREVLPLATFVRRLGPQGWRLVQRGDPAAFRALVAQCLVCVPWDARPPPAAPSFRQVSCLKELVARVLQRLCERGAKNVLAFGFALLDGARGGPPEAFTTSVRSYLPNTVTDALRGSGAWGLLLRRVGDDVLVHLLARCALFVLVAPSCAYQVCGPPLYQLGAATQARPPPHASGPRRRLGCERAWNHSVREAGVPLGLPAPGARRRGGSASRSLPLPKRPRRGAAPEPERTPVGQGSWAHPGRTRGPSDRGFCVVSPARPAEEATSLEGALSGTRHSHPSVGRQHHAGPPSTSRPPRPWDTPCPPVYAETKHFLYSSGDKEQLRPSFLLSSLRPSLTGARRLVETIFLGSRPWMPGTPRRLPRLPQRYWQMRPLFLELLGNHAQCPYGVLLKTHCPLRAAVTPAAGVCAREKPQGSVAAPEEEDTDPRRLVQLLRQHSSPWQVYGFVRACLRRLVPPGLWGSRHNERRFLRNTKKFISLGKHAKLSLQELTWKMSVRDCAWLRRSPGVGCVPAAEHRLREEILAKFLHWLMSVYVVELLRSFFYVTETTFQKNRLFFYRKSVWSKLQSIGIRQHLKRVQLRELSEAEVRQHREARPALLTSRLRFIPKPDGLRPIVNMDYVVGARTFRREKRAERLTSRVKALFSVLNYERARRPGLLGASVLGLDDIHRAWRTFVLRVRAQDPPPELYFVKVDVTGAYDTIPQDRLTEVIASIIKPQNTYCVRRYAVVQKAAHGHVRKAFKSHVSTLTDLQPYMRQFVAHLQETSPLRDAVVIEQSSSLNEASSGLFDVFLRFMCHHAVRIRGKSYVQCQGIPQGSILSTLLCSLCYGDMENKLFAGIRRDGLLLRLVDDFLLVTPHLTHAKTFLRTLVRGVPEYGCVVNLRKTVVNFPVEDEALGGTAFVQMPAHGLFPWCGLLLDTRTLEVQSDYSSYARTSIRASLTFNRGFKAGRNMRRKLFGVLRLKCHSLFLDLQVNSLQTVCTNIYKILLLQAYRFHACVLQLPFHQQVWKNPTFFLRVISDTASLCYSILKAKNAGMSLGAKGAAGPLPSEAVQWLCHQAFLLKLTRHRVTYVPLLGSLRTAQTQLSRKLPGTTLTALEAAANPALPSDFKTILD
Procedure, shortened: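 Modified TRAP using A2780 ovarian carcinoma cell extract (1 µg protein) in 20 mM Tris-HCl pH 8.3, 68 mM KCl, 1.5 mM MgCl2, 1 mM EGTA, 0.05% Tween 20, 125 µM dNTPs, TS primer; 10 min at 30° with or without drug, heat-inactivated, then ACX primer PCR, 33 cycles. SYBR Green-stained PAGE products quantified by fluorescence; telEC50, triplicate.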

A549 = experiment: Growth inhibition of human A549 cells by SRB assay; assay type: functional, cell-based
DU-145 = experiment: Growth inhibition of human DU145 cells by SRB assay; assay type: functional, cell-based
MCF7 = experiment: Growth inhibition of human MCF7 cells by SRB assay; assay type: functional, cell-based

Row | ΔTm (Homo sapiens) | EC50 [1] | IC50 (A549) | IC50 (DU-145) | IC50 (MCF7) | SMILES
1 | 21 °C | 360 nM | 2000 nM | 2570 nM | 540 nM | CN(C)c1ccc(Nc2c3ccc(NC(=O)CCN4CCCCC4)cc3nc3cc(NC(=O)CCN4CCCCC4)ccc23)cc1
2 | 31 °C | 230 nM | 500 nM | 770 nM | 460 nM | Cc1cccc(CNc2c3ccc(NC(=O)CCN4CCCCC4)cc3nc3cc(NC(=O)CCN4CCCCC4)ccc23)c1
3 | 30.5 °C | 240 nM | 2000 nM | 2530 nM | 1000 nM | O=C(CCN1CCCC1)Nc1ccc2c(NCc3cc(F)cc(C(F)(F)F)c3)c3ccc(NC(=O)CCN4CCCC4)cc3nc2c1
4 | 32.5 °C | 350 nM | 4570 nM | 10400 nM | 3720 nM | COc1cc(CNc2c3ccc(NC(=O)CCN4CCCC4)cc3nc3cc(NC(=O)CCN4CCCC4)ccc23)cc(OC)c1
5 | 30 °C | 440 nM | 370 nM | 470 nM | 200 nM | COc1cc(CNc2c3ccc(NC(=O)CCN4CCCCC4)cc3nc3cc(NC(=O)CCN4CCCCC4)ccc23)cc(OC)c1
6 | 28 °C | 120 nM | 2420 nM | 2300 nM | 2530 nM | CN(C)c1ccc(Nc2c3ccc(NC(=O)CCN4CCCC4)cc3nc3cc(NC(=O)CCN4CCCC4)ccc23)cc1
7 | 29.5 °C | 1000 nM | 1190 nM | 10000 nM | 3000 nM | Cc1cccc(CNc2c3ccc(NC(=O)CCN4CCCC4)cc3nc3cc(NC(=O)CCN4CCCC4)ccc23)c1
8 | 27.5 °C | 860 nM | 6300 nM | 2610 nM | 1070 nM | O=C(CCN1CCCC1)Nc1ccc2c(NCc3cc(C(F)(F)F)cc(C(F)(F)F)c3)c3ccc(NC(=O)CCN4CCCC4)cc3nc2c1
9 | 29.5 °C | 30 nM | 2110 nM | 9750 nM | 2260 nM | O=C(CCN1CCCC1)Nc1ccc2c(NCc3ccc(F)c(F)c3)c3ccc(NC(=O)CCN4CCCC4)cc3nc2c1
10 | 26.5 °C | 880 nM | 1200 nM | 2250 nM | 520 nM | O=C(CCN1CCCCC1)Nc1ccc2c(NCc3ccc(F)c(F)c3)c3ccc(NC(=O)CCN4CCCCC4)cc3nc2c1
11 | 24 °C | 390 nM | 570 nM | 630 nM | 580 nM | Cc1cccc(CNc2c3ccc(NC(=O)CCN4CCC(C)CC4)cc3nc3cc(NC(=O)CCN4CCC(C)CC4)ccc23)c1
